From ChEMBL document CHEMBL4622950, “The synthesis and antituberculosis activity of 5-alkynyl uracil derivatives” (Bioorg Med Chem Lett, 2020) come the findings set out here.

Assay [1] concerns Mycobacterium tuberculosis. Put plainly: Antitubercular activity against Mycobacterium bovis BCG assessed as bacterial growth inhibition at 50 to 100 ug/ml by MABA relative to control. Type of assay: functional, variant bovis BCG.
In assay [2] the test system is Mycobacterium tuberculosis. Put plainly: Antitubercular activity against Mycobacterium bovis BCG assessed as bacterial growth inhibition at 10 ug/ml by MABA relative to control. Type of assay: functional. To be noted: variant bovis BCG, read-out: GI.
Assay [3] relates to Mycobacterium tuberculosis. Nature of the assay: Antitubercular activity against Mycobacterium bovis BCG assessed as bacterial growth inhibition by alamar blue staining based assay. To be noted: variant bovis BCG. It is filed as functional. Summed up:
(§1)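 Whole-cell growth inhibition of Mycobacterium bovis and M. tuberculosis H37Ra, read quantitatively by Microplate Alamar Blue Assay (alamar blue reagent). Compounds were tested across 1 to 100 µg/ml. Activity was expressed as MIC50 (µg/ml) from this concentration series.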

Assay [4] concerns Mycobacterium tuberculosis. Put plainly: Antitubercular activity against Mycobacterium bovis BCG assessed as bacterial growth inhibition at 100 ug/ml by MABA relative to control. It is filed as functional. Particulars: variant bovis BCG, read-out: GI. (In general: Resazurin is reduced to fluorescent resorufin, in cell work by metabolically active cells.)
In assay [5] the test system is Mycobacterium tuberculosis. Put plainly: Antitubercular activity against Mycobacterium bovis BCG assessed as bacterial growth inhibition at 10 to 50 ug/ml by MABA relative to control. It is filed as functional, variant bovis BCG.
For assay [6], the system named is Mycobacterium tuberculosis. Put plainly: Antitubercular activity against Mycobacterium bovis BCG assessed as bacterial growth inhibition at 1 to 5 ug/ml by MABA relative to control. Type of assay: functional, variant bovis BCG.
The subject of assay [7] is Mycobacterium tuberculosis. Nature of the assay: Antitubercular activity against Mycobacterium bovis BCG assessed as bacterial growth inhibition by MABA relative to control. It is filed as functional, variant bovis BCG. Summed up: as §1
In assay [8] the test system is Mycobacterium tuberculosis. Put plainly: Antitubercular activity against Mycobacterium bovis BCG assessed as bacterial growth inhibition at 50 ug/ml by MABA relative to control. Type of assay: functional. Particulars: variant bovis BCG, read-out: GI.
Assay [9] relates to Mycobacterium tuberculosis. Nature of the assay: Antitubercular activity against Mycobacterium bovis BCG assessed as bacterial growth inhibition at 25 ug/ml by MABA relative to control. It is filed as functional. To be noted: variant bovis BCG, read-out: GI.
The subject of assay [10] is Mycobacterium tuberculosis. Put plainly: Antitubercular activity against Mycobacterium bovis BCG assessed as bacterial growth inhibition at 5 ug/ml by MABA relative to control. Type of assay: functional. Particulars: variant bovis BCG, read-out: GI.
The subject of assay [11] is Mycobacterium tuberculosis. Nature of the assay: Antitubercular activity against Mycobacterium bovis BCG assessed as bacterial growth inhibition at 1 ug/ml by MABA relative to control. It is filed as functional. To be noted: variant bovis BCG, read-out: GI.

In brackets after ≈: the same amount, converted by molar mass.

Take `O=c1[nH]cc(C#Cc2ccccc2)c(=O)[nH]1`: the “growth inhibition (GI)” value in [1] turned out to be 90%. Besides, the inhibition of growth at 10 µg/mL in assay [2] worked out at 40%. The MIC50 (as a rule, an inhibitory concentration at the 50% level, which refers to growth in some studies and to a panel of isolates in others) in assay [3] was 17.4 µg/mL (≈ 82 µM).

Consider `O=c1[nH]cc(C#CC2CCCCC2)c(=O)[nH]1`, for which, in [4], the inhibition of growth at 100 µg/mL came to 90%. Moreover, the “growth inhibition (GI)” value in assay [5] is listed as 75%; in assay [6], 50%. In [3], the MIC50 was found to be 2.5 µg/mL (≈ 11.5 µM).

For the molecule `CCCCCCC#Cc1c[nH]c(=O)[nH]c1=O`, the “growth inhibition (GI)” value in assay [7] is 0%.

For the molecule `O=c1[nH]c(=O)n([C@@H]2O[C@H](CO)[C@@H](O)[C@H]2O)cc1C#CC1CC1`, in assay [4], the inhibition of growth at 100 µg/mL came out at 90%. In assay [6], the “growth inhibition (GI)” value is 50%. In assay [3], the MIC50 was found to be 2.4 µg/mL (≈ 7.78 µM).

As to `CCCCCCC#Cc1cn([C@@H]2O[C@H](CO)[C@@H](O)[C@H]2O)c(=O)[nH]c1=O`, the inhibition of growth at 50 µg/mL in assay [8] stood at 0%. The inhibition of growth at 10 µg/mL in assay [2] was determined as 0%. In assay [4], the inhibition of growth at 100 µg/mL is 60%. The MIC50 in [3] was below 50 µg/mL.

As for `CC#Cc1c[nH]c(=O)[nH]c1=O`, the “growth inhibition (GI)” value in assay [7] is 0%.

Consider `CCC#Cc1c[nH]c(=O)[nH]c1=O`, for which, in assay [7], the “growth inhibition (GI)” value turned out to be 0%.

Regarding `O=c1[nH]c(=O)n([C@@H]2O[C@H](CO)[C@@H](O)[C@H]2O)cc1C#CC(O)c1ccccc1` (stereo partly drawn), in assay [6], the “growth inhibition (GI)” value stood at 100%. Besides, the MIC50 in assay [3] came out at 1.4 µg/mL (≈ 3.74 µM).

In the case of `CCCCC#Cc1c[nH]c(=O)[nH]c1=O`, the “growth inhibition (GI)” value in assay [7] is listed as 0%.

In the case of `O=c1[nH]cc(C#CC2CC2)c(=O)[nH]1`, in assay [4], the inhibition of growth at 100 µg/mL came out at 80%. Further, the “growth inhibition (GI)” value in [5] is listed as 60%. The MIC50 in assay [3] turned out to be 7.8 µg/mL (≈ 44.3 µM).

`O=c1[nH]c(=O)n([C@@H]2O[C@H](CO)[C@@H](O)[C@H]2O)cc1C#Cc1ccccc1`: the “growth inhibition (GI)” value is reported as 90% in [1] and 50% in [6]. In addition, the inhibition of growth at 10 µg/mL in [2] turned out to be 75%. In addition, the MIC50 in assay [3] was 2.7 µg/mL (≈ 7.84 µM).

Consider `CCCCC#Cc1cn([C@@H]2O[C@H](CO)[C@@H](O)[C@H]2O)c(=O)[nH]c1=O`, for which the inhibition of growth at 50 µg/mL in assay [8] came to 0%. Further, the inhibition of growth at 10 µg/mL in [2] was 0%. Besides, in assay [4], the inhibition of growth at 100 µg/mL is 50%. The MIC50 in assay [3] is 50 µg/mL (≈ 154 µM).

`C[Si](C)(C)C#Cc1c[nH]c(=O)[nH]c1=O`: the inhibition of growth at 100 µg/mL in [4] was 50%. The MIC50 in assay [3] was determined as 100 µg/mL (≈ 480 µM).

Turning to `O=c1[nH]cc(C#CC(O)c2ccccc2)c(=O)[nH]1` (stereo not drawn), the results for the “growth inhibition (GI)” value in [1] and in [6] were 90% and 50%, respectively. Moreover, in assay [2], the inhibition of growth at 10 µg/mL was 80%. Also, the MIC50 in assay [3] was 3.1 µg/mL (≈ 12.8 µM).

Consider `O=c1[nH]c(=O)n([C@@H]2O[C@H](CO)[C@@H](O)[C@H]2O)cc1C#CC1CCCCC1`, for which, in [4], the inhibition of growth at 100 µg/mL came to 90%. For the same molecule, the “growth inhibition (GI)” value in assay [6] amounted to 10%. The inhibition of growth at 25 µg/mL in assay [9] stood at 60%. The MIC50 in assay [3] worked out at 19.2 µg/mL (≈ 54.8 µM).

`N[C@@H]1CONC1=O` [CYCLOSERINE]: in [2], the inhibition of growth at 10 µg/mL is 71%. Besides, in assay [10], the inhibition of growth at 5 µg/mL was 50%. In assay [3], the MIC50 came out at 5.1 µg/mL (≈ 50 µM).

As for `NNC(=O)c1ccncc1` [ISONIAZID], the inhibition of growth at 1 µg/mL in assay [11] amounted to 100%. For the same molecule, the MIC50 in assay [3] was 0.9 µg/mL (≈ 6.56 µM).

For the molecule `CO[C@H]1/C=C/O[C@@]2(C)Oc3c(C)c(O)c4c(O)c(c(/C=N/N5CCN(C)CC5)c(O)c4c3C2=O)NC(=O)/C(C)=C\C=C\[C@H](C)[C@H](O)[C@@H](C)[C@@H](O)[C@@H](C)[C@H](OC(C)=O)[C@@H]1C` [RIFAMPIN], in assay [11], the inhibition of growth at 1 µg/mL worked out at 100%. In [3], the MIC50 stood at 0.8 µg/mL (≈ 0.972 µM).
